Data set [1] can be described thus: Cytotoxicity against human HT-29 cells assessed as cell survival at 5 uM after 8 hrs by alamar blue assay relative to control. Format: cell-based. Particulars: read-out: Survival. In short, it runs like this:
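Cells cultured overnight, then exposed to compound at 5 μM for 8 h. Viability read by Alamar Blue per kit instructions. Table reports n=3.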
(In general: Alamar Blue is a resazurin reagent that responds to reducing activity.)

The target in data set [2] is Cystic fibrosis transmembrane conductance regulator (Homo sapiens) (UniProt P13569). The experiment in a line: Inhibition of human wild type CFTR expressed in FRT cells co-expressing halide sensitive YFP-H148Q assessed as reduction in forskolin induced cAMP activated chloride conductance by measuring decrease in iodide influx after 15 mins by fluorescence assay. Format: cell-based. The method in brief:
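FRT cells co-expressing YFP and wild-type CFTR, washed with PBS. Incubated 15 min with compound in PBS containing 20 μM forskolin. Plate reader baseline 2 s, then 12 s after rapid addition of I⁻-containing solution; initial I⁻ influx rate computed.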

Data set [3] can be described thus: Solubility of compound in DMSO. The format is physicochemical.
Data set [4] deals with T1, Anoctamin-1 (Homo sapiens, UniProt Q5XXA6).
T1 sequence (Q5XXA6 whole entry): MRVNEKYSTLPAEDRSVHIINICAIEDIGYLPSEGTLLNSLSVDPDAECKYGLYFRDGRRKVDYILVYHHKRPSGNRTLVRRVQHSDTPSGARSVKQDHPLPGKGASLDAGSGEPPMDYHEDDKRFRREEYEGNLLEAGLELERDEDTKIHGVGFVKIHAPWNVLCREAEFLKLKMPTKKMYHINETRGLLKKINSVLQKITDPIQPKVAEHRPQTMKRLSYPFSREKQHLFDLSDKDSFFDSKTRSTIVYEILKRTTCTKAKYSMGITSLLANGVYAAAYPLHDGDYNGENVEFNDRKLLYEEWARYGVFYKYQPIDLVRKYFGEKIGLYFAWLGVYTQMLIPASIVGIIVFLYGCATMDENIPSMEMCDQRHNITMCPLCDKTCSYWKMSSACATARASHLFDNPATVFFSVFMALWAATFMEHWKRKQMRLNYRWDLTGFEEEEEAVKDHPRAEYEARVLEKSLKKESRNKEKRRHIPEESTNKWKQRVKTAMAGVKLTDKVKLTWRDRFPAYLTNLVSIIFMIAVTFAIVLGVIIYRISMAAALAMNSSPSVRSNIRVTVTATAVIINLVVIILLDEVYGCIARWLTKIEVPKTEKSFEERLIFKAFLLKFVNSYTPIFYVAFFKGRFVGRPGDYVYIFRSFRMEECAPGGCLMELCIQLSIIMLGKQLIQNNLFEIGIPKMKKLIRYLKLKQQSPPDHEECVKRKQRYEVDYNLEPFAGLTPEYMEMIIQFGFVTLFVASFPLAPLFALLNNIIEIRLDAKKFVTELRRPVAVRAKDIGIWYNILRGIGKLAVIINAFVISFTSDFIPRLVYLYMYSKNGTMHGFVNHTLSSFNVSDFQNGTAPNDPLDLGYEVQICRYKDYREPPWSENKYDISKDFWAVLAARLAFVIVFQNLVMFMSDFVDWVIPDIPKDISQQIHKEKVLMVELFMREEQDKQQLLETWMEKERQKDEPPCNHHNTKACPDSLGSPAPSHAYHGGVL
Kind of data set: (§1) Inhibition of human TMEM16A expressed in FRT cells co-expressing iodide sensitive fluorescent protein YFP-H148Q/I152L/F46L assessed as reduction in ATP-induced Ca2+ activation-mediated chloride current by measuring decrease in iodide influx preincubated for 10 mins followed by ATP/iodide addition by fluorescence assay. The format is cell-based. In short, it runs like this:
(§2)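 FRT cells stably expressing human TMEM16A and YFP, plated at 20,000 cells/well and used 24–48 h later. An equal volume of 140 mM I⁻ solution containing 300 μM ATP was added, and reading continued 12 s at 400 ms/point. Initial I⁻ influx rate fitted by nonlinear regression; IC₅₀ from concentration-inhibition data.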

Data set [5] is described as follows: Drug level in aqueous solution treated with 2-(2-Bromo-2,2-difluoro-acetylamino)-5,6,7,8-tetrahydro-4H-cyclohepta[b]thiophene-3-carboxylicacid-o-tolylamide after 3 days by ESI-LCMS analysis. The method in brief: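 Duplicate samples of 100 μM compound in H₂O (20% DMSO) with 100 μM 5-chloro-3-phenyl-2,1-benzisoxazole as internal standard. Kept at 25 °C for 3 days and analysed daily by ESI-LCMS for the parent compound and the oxalamic acid degradation product.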

Data set [6] deals with T1, Anoctamin-1. Kind of data set: Inhibition of human TMEM16A expressed in FRT cells assessed as reduction of ATP-induced in chloride conductance preincubated for 5 mins followed by ATP addition by short-circuit current assay. The format is cell-based.
Data set [7] concerns the target T2, Anoctamin-2 (Homo sapiens, UniProt Q9NQ90).
T2 sequence (Q9NQ90 whole entry): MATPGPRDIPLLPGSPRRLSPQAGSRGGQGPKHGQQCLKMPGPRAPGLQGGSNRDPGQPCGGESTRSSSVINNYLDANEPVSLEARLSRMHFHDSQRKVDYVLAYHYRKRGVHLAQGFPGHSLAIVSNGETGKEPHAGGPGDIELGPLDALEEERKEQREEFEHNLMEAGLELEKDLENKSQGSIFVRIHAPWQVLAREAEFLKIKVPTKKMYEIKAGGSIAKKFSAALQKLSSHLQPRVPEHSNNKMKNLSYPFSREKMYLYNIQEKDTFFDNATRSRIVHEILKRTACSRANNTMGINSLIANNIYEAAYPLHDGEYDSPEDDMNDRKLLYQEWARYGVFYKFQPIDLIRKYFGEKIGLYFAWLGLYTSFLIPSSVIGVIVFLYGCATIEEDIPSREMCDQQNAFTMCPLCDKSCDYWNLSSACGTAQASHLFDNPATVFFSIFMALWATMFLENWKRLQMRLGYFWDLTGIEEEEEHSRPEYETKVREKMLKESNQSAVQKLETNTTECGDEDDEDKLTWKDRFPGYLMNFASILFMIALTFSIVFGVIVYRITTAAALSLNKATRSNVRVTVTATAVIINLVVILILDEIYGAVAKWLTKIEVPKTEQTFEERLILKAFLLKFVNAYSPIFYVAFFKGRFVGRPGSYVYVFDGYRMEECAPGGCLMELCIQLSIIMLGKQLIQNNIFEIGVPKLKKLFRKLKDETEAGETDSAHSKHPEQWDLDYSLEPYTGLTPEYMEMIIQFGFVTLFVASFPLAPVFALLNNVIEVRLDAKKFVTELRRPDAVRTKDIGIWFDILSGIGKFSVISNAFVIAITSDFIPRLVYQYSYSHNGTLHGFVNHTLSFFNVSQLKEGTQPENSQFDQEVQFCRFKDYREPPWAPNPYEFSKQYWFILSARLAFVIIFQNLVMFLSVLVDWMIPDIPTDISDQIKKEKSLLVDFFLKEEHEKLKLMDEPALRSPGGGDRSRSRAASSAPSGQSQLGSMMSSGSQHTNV
Kind of data set: Inhibition of TMEM16B (unknown origin) expressed in FRT cells assessed as reduction of ATP-induced chloride conductance preincubated for 20 mins followed by ATP addition by short-circuit current assay. The format is cell-based.

Data set [8] addresses T1, Anoctamin-1. Kind of data set: Inhibition of TMEM16A (unknown origin) expressed in Xenopus laevis oocytes at -60 mV holding potential by voltage-clamp assay.
The target of data set [9] is T2, Anoctamin-2. Kind of data set: Inhibition of human TMEM16B expressed in FRT cells co-expressing iodide sensitive fluorescent protein YFP-H148Q/I152L/F46L assessed as reduction in ATP-induced Ca2+ activation-mediated chloride current by measuring decrease in iodide influx preincubated for 10 mins followed by ATP/iodide addition by fluorescence assay. The format is cell-based. The method in brief: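 FRT cells co-expressing YFP and TMEM16B, given compound for 10 min, then I⁻ solution with ATP added. Fluorescence read by plate reader; initial I⁻ influx rate computed. IC₅₀ from concentration-inhibition data; n=3.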

Data set [10] is described as follows: Inhibition of calcium activated chloride channel in ATP-activated human HT-29 cells expressing YFP-H148Q/152L assessed as reduction in iodide influx preincubated for 10 mins followed by ATP addition by fluorescence assay. The method in brief: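 Endogenous non-TMEM16A CaCC in HT-29 cells expressing YFP, read by plate reader. Initial rate of I⁻ influx taken as a linear measure of channel function. IC₅₀ from concentration-inhibition data; n=3.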

For another data set, the system named is Liver. The experiment in a line: Metabolic stability in rat liver microsomes at 10 uM after 180 mins in presence of NADPH by LC/MS analysis. Format: ADME, microsome. Particulars: 3 h. The method in brief:
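10 μM compound shaken at 37 °C with rat liver microsomes (1 mg protein/mL) in 100 mM potassium phosphate buffer with 1 mM NADPH, sampled at 2–180 min. Quenched on ice with ice-cold ethyl acetate, centrifuged, supernatant dried and redissolved. Parent compound quantified by C₁₈ reverse-phase LC/MS (5–95% acetonitrile gradient); mean ± SEM, n=3.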
On the technique in general: Microsomes from liver hold many membrane-bound enzymes, among them those of drug oxidation.

For data set [11], the target named is T3, Anoctamin-1 (Homo sapiens) (UniProt Q5XXA6).
T3 sequence (whole entry): T1 sequence (Q5XXA6 whole entry)
The description is as §1. Format: cell-based. The method in brief: as §2

Calls of active or inactive are those of the source. The calls are words filed in the database; no cut-off is given here. Bounds are passed on as bounds.

Cystic fibrosis transmembrane conductance regulator (Homo sapiens), sequence (P13569 whole entry, looked up): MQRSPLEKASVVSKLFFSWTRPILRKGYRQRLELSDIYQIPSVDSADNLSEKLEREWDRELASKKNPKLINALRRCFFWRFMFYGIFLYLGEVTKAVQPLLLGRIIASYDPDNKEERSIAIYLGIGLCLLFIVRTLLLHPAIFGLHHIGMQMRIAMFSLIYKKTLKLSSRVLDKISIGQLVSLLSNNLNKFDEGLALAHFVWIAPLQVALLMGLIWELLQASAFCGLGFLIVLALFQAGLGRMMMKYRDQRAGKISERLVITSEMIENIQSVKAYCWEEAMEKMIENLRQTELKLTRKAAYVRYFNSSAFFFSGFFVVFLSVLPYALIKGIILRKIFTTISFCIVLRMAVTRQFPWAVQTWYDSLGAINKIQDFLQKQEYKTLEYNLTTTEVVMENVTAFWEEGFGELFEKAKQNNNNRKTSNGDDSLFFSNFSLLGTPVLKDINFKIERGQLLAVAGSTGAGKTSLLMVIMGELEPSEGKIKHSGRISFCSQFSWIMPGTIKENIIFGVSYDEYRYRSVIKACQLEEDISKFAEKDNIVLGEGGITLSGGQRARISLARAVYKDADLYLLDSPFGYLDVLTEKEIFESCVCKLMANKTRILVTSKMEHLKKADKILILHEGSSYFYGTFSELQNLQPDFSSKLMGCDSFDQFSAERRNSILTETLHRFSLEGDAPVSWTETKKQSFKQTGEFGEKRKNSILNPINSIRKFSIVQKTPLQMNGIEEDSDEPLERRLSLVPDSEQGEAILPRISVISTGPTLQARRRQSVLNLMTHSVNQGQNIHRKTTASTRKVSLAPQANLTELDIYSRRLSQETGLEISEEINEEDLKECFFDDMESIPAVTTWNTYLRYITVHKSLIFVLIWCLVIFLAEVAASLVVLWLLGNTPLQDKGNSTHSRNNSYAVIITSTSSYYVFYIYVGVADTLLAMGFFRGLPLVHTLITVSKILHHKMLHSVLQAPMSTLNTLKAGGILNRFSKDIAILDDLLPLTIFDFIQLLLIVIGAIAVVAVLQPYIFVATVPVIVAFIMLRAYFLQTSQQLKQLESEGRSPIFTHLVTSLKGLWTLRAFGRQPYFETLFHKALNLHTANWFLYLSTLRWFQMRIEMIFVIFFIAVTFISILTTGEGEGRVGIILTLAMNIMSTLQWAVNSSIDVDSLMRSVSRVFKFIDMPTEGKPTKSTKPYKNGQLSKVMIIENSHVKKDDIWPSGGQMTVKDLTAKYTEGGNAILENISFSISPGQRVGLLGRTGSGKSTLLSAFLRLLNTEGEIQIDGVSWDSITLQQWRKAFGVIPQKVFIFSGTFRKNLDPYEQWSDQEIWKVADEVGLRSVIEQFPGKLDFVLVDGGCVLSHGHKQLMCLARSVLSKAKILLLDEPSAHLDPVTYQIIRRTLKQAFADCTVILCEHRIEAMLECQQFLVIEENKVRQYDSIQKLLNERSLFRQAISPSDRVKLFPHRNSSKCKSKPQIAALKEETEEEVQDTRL

Consider `Cc1ccccc1NC(=O)c1c(NC(=O)C(F)(F)I)sc2c1CCCCC2`, for which the viability at 8 h, 5 µM in [1] is 96%. Also, the inhibition result in data set [2] is “inactive”.
Regarding `O=C(Nc1ccccc1OC(F)(F)F)c1c(NC(=O)C(F)(F)Br)sc2c1CCC2`, the solubility result in [3] was “Insoluble”.
Usually IC50 stands for the concentration at which inhibition is half-maximal. `CCC(=O)Nc1sc2c(c1C(=O)Nc1ccccc1OC(F)(F)F)CCCCC2`: the IC50 at Anoctamin-1 [4] was over 20 µM.
Consider `Cc1ccccc1NC(=O)c1c(NC(=O)C(=O)F)sc2c1CCCCC2`, for which the Drug metabolism result in data set [5] is “Metabolite detected”.
Turning to `O=C(Nc1ccc(F)cc1)c1c(NC(=O)C(F)(F)I)sc2c1CCCCC2`, the inhibition result in data set [2] was “inactive”.
Turning to `Cc1ccccc1NC(=O)c1c(NC(=O)C(O)(F)F)sc2c1CCCCC2`, the Drug metabolism result in data set [5] is listed as “Metabolite detected”.
Consider `CCc1c(C)nc(SCC(=O)Nc2nc(-c3ccc(OC)cc3)cs2)nc1O`, for which, in [1], the viability at 8 h, 5 µM amounted to 97%. Also, the inhibition entry in data set [2] was “inactive”. In addition, the IC50 was found to be 1000 nM at Anoctamin-1 [6] and 4 µM at Anoctamin-2 [7].
For the compound `COc1cc(Nc2ccc([N+](=O)[O-])cc2C(=O)O)cc2ccccc12`, the viability at 8 h, 5 µM in data set [1] was 100%. For the same compound, in data set [2], the inhibition entry was “inactive”. Also, the IC50 against Anoctamin-1 [8] is 80 nM; on Anoctamin-2 [9], 13 µM; in [10], over 20 µM; on Anoctamin-1 [6] it was 1600 nM.
On to `Cc1ccccc1NC(=O)c1c(NC(=O)C(=O)O)sc2c1CCCCC2`, for which the Drug metabolism entry in [5] is given as “Metabolite detected”.
Consider `CCC(=O)Nc1sc2c(c1C(=O)Nc1ccccc1C)CCCCC2`, for which the IC50 on Anoctamin-1 [4] was over 20 µM.
Consider `Cc1ccccc1NC(=O)c1c(NC(=O)C(F)(F)Cl)sc2c1CCCCC2`, for which the viability at 8 h, 5 µM in [1] was found to be 98%. In addition, the inhibition entry in data set [2] is “inactive”.
With `O=C(Nc1ccccc1)c1c(NC(=O)C(F)(F)F)sc2c1CCCCC2`, in [2], the inhibition entry was “inactive”.
`COc1ccccc1/C=N/NC(=O)COc1ccc(Cl)cc1C`: the inhibition entry in data set [2] was “inactive”. In addition, in the data set with Liver, the Stability entry is reported as “Unstable”.
On to `Cc1ccccc1NC(=O)c1c(NC(=O)C(F)(F)F)sc2c1CCCCC2`, for which, in data set [1], the viability at 8 h, 5 µM came out at 99%. In [2], the inhibition result is “inactive”. The IC50 in data set [10] was 4 µM. For the same compound, in data set [11], the inhibition result is “Dose-dependent effect”.
In the case of `O=C(Nc1ccccc1OC(F)(F)F)c1c(NC(=O)C(F)(F)Cl)sc2c1CCC2`, the solubility result in data set [3] is on record as “Insoluble”.

For the origin of these results see ChEMBL document CHEMBL4014325.
